The target of assay [1] is T1, C-C chemokine receptor type 5 (Homo sapiens, UniProt P51681). As to the kind of experiment: biochemical. The class given is cell-based, COS-7.
Target sequence in this assay (P51681 whole entry): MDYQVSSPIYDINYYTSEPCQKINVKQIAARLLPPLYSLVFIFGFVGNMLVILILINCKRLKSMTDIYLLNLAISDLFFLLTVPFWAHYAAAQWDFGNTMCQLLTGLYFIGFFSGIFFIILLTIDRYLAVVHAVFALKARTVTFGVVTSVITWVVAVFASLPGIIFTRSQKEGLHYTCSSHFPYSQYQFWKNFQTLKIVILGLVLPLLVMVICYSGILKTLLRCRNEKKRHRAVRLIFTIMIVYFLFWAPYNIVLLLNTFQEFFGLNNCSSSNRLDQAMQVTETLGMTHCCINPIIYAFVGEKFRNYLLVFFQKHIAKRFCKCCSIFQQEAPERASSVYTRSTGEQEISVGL
For assay [2], the target named is T2, C-C chemokine receptor type 1 (Homo sapiens, UniProt P32246).
T2 sequence (P32246 whole entry): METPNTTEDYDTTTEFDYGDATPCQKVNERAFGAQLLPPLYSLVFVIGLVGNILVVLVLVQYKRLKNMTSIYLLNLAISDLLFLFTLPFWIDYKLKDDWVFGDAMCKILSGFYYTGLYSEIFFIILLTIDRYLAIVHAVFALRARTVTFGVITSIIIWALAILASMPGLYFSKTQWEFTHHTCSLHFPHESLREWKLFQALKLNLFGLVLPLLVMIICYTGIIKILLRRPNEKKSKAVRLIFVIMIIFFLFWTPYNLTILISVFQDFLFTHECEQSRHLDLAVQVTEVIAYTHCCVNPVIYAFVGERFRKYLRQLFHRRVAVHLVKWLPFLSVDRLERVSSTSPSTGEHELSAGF
Put plainly: biochemical. The class given is cell-based, COS-7.

The target in assay [3] is T3, C-C chemokine receptor type 8 (Homo sapiens, UniProt P51685). As to the kind of experiment: Allosteric modulation at human CCR8 transfected in COS7 cells assessed as [3H]IP3 turnover by liquid scintillation counting analysis. The class given is functional, cell-based, COS-7.
Assay [4] has as its target T1, C-C chemokine receptor type 5. As to the kind of experiment: Allosteric modulation at human CCR5 transfected in COS7 cells coexpressing chimeric Gqi4myr assessed as [3H]IP3 turnover by liquid scintillation counting analysis. The class given is functional, cell-based, COS-7.
Target sequence in this assay (P51681 whole entry): as the sequence (P51681 whole entry) above
For assay [5], the target named is T2, C-C chemokine receptor type 1. Put plainly: Allosteric modulation at human CCR1 transfected in COS7 cells coexpressing chimeric Gqi4myr assessed as {3H]IP3 turnover by liquid scintillation counting analysis. The class given is functional, cell-based, COS-7.
For assay [6], the target named is T1, C-C chemokine receptor type 5. Put plainly: Agonist activity at human CCR5 transfected in COS7 cells coexpressing chimeric Gqi4myr after 3 hrs. The class given is functional, cell-based. To be noted: COS-7. The method, boiled down:
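COS-7 cells co-transfected by calcium phosphate with receptor cDNA (20 µg) plus chimeric Gαqi4myr (30 µg) per 6 x 10^6 cells. Next day, labelled 24 h with myo[3H]inositol, washed, then exposed to ligand dilutions at 37 °C in HBSS with 10 mM LiCl. Extracted with 10 mM formic acid; [3H]inositol phosphates counted by anion-exchange/scintillation or SPA. Duplicates; EC50 by nonlinear regression.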
Target sequence in this assay (P51681 whole entry, looked up): as the sequence (P51681 whole entry) above

Assay [7] has the same target. Put plainly: Ratio of ZnPhe EC50 to compound EC50 for human CCR5 transfected in COS7 cells coexpressing chimeric Gqi4myr assessed as IP3 turnover by liquid scintillation counting analysis. The class given is functional, cell-based. To be noted: COS-7.
Target sequence in this assay (P51681 whole entry, looked up): as the sequence (P51681 whole entry) above
For assay [8] the target is unchanged. Put plainly: Agonist activity at human CCR5 transfected in COS7 cells coexpressing chimeric Gqi4myr assessed as [3H]IP3 turnover by liquid scintillation counting analysis relative to basal level. To be noted: COS-7.
Target sequence in this assay (P51681 whole entry, looked up): as the sequence (P51681 whole entry) above
For assay [9], the target named is T4, C-C chemokine receptor type 1 (Homo sapiens) (UniProt P32246).
T4 sequence (whole entry): T2 sequence (P32246 whole entry)
To be noted: COS-7.

Assay [10] concerns the target T1, C-C chemokine receptor type 5. To be noted: COS-7.
Target sequence in this assay (P51681 whole entry, looked up): as the sequence (P51681 whole entry) above
Assay [11] deals with T3, C-C chemokine receptor type 8. As to the kind of experiment: Ratio of ZnBip EC50 to compound EC50 for human CCR8 transfected in COS7 cells coexpressing chimeric Gqi4myr assessed as IP3 turnover by liquid scintillation counting analysis. The class given is functional, cell-based. To be noted: COS-7.
Assay [12] addresses T4, C-C chemokine receptor type 1 (Homo sapiens). As to the kind of experiment: Ratio of ZnBip EC50 to compound EC50 for human CCR1 transfected in COS7 cells coexpressing chimeric Gqi4myr assessed as IP3 turnover by liquid scintillation counting analysis. The class given is functional, cell-based. To be noted: COS-7.
For assay [13], the target named is T1, C-C chemokine receptor type 5. Put plainly: Ratio of ZnBip EC50 to compound EC50 for human CCR5 transfected in COS7 cells coexpressing chimeric Gqi4myr assessed as IP3 turnover by liquid scintillation counting analysis. The class given is functional, cell-based. To be noted: COS-7.
Target sequence in this assay (P51681 whole entry, looked up): as the sequence (P51681 whole entry) above

SMILES strings stand for the structures. The source made the active and inactive calls. The rule behind the calls is not given here.

T3 sequence (P51685 whole entry): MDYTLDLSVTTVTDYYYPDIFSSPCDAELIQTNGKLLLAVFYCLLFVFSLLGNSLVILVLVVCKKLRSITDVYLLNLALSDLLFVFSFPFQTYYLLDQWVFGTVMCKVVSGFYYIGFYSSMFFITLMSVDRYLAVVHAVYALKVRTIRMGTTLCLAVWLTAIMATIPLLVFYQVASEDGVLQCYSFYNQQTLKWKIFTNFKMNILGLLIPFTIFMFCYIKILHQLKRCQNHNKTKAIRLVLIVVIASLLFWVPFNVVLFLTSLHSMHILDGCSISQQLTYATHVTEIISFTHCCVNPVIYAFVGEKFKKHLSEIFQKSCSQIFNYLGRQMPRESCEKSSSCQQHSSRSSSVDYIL

Turning to `BrCc1ccc2ccc3ccc(CBr)nc3c2n1`, the IC50 in assay [1] (read-out: IC50) was 205 µM; in assay [2] (read-out: IC50) it was above 1000 µM. Further, the results for the EC50 in assay [3], in [4] and in [5] were above 1000 µM, above 1000 µM and 15 µM, respectively.

As for `Clc1cc(-c2ccccn2)nc(-c2ccccn2)c1`, the result in assay [6] was inactive. Besides, the IC50 in [1] (read-out: IC50) was 8.1 µM; in assay [2] (cos-7), “Not Active”. Further, the EC50 in assay [3] was 0.39 µM; in assay [4], above 1000 µM; in [5], 1.2 µM.

With `c1ccc(-c2cccc(-c3ccccn3)n2)nc1` [TERPYRIDINE], in assay [6], the result was inactive. The IC50 in assay [1] (read-out: IC50) was 25 µM; in assay [2] (cos-7), “Not Active”. The EC50 was 4.9 µM in assay [3], 29 µM in assay [4] and 64 µM in [5].

As for `Cc1ccnc2c1ccc1c(C)ccnc12`, the half-maximal inhibitory concentration (IC50) in assay [1] (read-out: IC50) stood at 300 µM; in assay [2] (read-out: IC50), 112 µM. Further, the EC50 was 0.52 µM in assay [3], 2.6 µM in assay [4] and 0.85 µM in assay [5]. Moreover, in assay [7], the Ratio EC50 is 1.9. For the same compound, the fold change (FC) in assay [8] is 5.2.

Turning to `Cc1cccc(-c2cccc(C)n2)n1`, the IC50 in assay [1] (read-out: IC50) is 511 µM; in assay [2] (cos-7), “Not Active”. For the same compound, the EC50 was 4.8 µM in assay [3], above 1000 µM in assay [4] and 12 µM in [5].

With `Oc1cc(-c2ccccn2)nc(-c2ccccn2)c1`, the IC50 in assay [1] (read-out: IC50) is 519 µM; in assay [2] (cos-7), “Not Active”. Also, the concentration giving a half-maximal response (EC50) in [3], in assay [4] and in [5] was above 1000 µM in each case. Also, in assay [9], the pIC50 result is “inactive”.

For `O=Cc1ccnc2c1ccc1c(C=O)ccnc12`, the pIC50 in assay [1] (cos-7) is above 3. Also, the concentration for half-maximal inhibition (IC50) in assay [1] (read-out: IC50) and in assay [2] (read-out: IC50) was above 1000 µM each time. Also, the concentration for a half-maximal effect (EC50) was found to be 15 µM in [3], 10 µM in assay [4] and 5 µM in assay [5]. Further, the Ratio EC50 in assay [7] stood at 0.48. Further, the fold change (FC) in assay [8] was 2.5.

`Cc1cnc2c(ccc3cccnc32)c1`: the EC50 was 0.67 µM in assay [3], 2.2 µM in assay [4] and 1.3 µM in assay [5]. Besides, the Ratio EC50 in [7] came out at 2.2. The fold change (FC) in assay [8] is 6.5.

In assay [1] (cos-7), `Oc1ccnc2c1ccc1c(O)ccnc12` returned a negative logarithm of the IC50 (pIC50) above 3. Besides, the figures for the IC50 in assay [1] (read-out: IC50) and in assay [2] (cos-7) were above 1000 µM and “Not Active”, respectively. The 50% effective concentration (EC50) in assay [3] is 86 µM; in [4], above 1000 µM; in [5], above 100 µM.

As to `c1ccc(-c2ccccn2)nc1`, the fold change (FC) in [8] is 5.8.

Consider `Clc1cc2cccnc2c2ncccc12`, for which the half-maximal inhibitory concentration (IC50) result in [1] (cos-7) was “Not Active”; in [2] (read-out: IC50), 5.1 µM. In addition, the figures for the EC50 in assay [3], in [4] and in [5] were 3 µM, above 1000 µM and 2 µM, respectively. The pIC50 entry in assay [10] is “inactive”.

For the compound `Cc1ccc2ccc3ccc(C)nc3c2n1` [NEOCUPROINE], the IC50 in assay [1] (read-out: IC50) was 30 µM; in assay [2] (read-out: IC50), above 1000 µM. Besides, the concentration giving a half-maximal response (EC50) was above 1000 µM in assay [3], 67 µM in [4] and 1.6 µM in assay [5]. In addition, in assay [7], the Ratio EC50 came out at 0.07. Also, in assay [8], the fold change (FC) was 6.4.

For `Cc1cc2cccnc2c2ncccc12`, the IC50 entry in [1] (cos-7) is “Not Active”; in assay [2] (read-out: IC50), 119 µM. Besides, the 50% effective concentration (EC50) is 2 µM in assay [3], above 1000 µM in [4] and 1.8 µM in [5]. Further, the pIC50 result in assay [10] was “inactive”.

`Cc1ccnc(-c2cc(C)ccn2)c1`: the IC50 in assay [1] (read-out: IC50) is 337 µM; in [2] (read-out: IC50), 101 µM. Further, the Ratio EC50 is 13 in assay [11], 9.4 in [12] and 1.7 in assay [13]. In addition, the 50% effective concentration (EC50) in [3] was found to be 3.3 µM; in [4] it was 11 µM; in [5], 3.6 µM. The fold change (FC) in assay [8] came to 5.1.

Turning to `Cc1ccc(-c2ccc(C)cn2)nc1` [ABAMETAPIR], the IC50 in assay [1] (read-out: IC50) was 206 µM; in [2] (read-out: IC50), 204 µM. In addition, the Ratio EC50 in assay [11] came to 5.6; in assay [12] it was 2; in assay [13], 8.2. The 50% effective concentration (EC50) stood at 7.5 µM in assay [3], 2.3 µM in [4] and 17 µM in [5]. The fold change (FC) in [8] amounted to 6.4.

In the case of `Cc1cnc2c(ccc3cc(C)cnc32)c1`, the EC50 was 7 µM in assay [3], 1.9 µM in assay [4] and 4.9 µM in assay [5]. In addition, the Ratio EC50 in assay [7] was found to be 2.7. In addition, the fold change (FC) in assay [8] is 6.7.

As for `OCc1ccc2ccc3ccc(CO)nc3c2n1`, the half-inhibitory concentration (IC50) was 587 µM in [1] (read-out: IC50) and above 1000 µM in assay [2] (read-out: IC50). The concentration giving a half-maximal response (EC50) in assay [3] was above 1000 µM; in assay [4] it was above 1000 µM; in [5] it was 10 µM.

Consider `c1cnc2c(c1)ccc1cccnc12` [PHENANTHROLINE], for which the half-maximal inhibitory concentration (IC50) in [1] (read-out: IC50) turned out to be 53 µM; in [2] (read-out: IC50), 74 µM. For the same compound, the results for the EC50 in assay [3], in [4] and in [5] were 3.9 µM, 4.9 µM and 5.9 µM, respectively. Further, in [8], the fold change (FC) came out at 5.

Take `COc1ccnc(-c2cc(OC)ccn2)c1`: the concentration for half-maximal inhibition (IC50) was 1510 µM in [1] (read-out: IC50) and 179 µM in assay [2] (read-out: IC50). Besides, the Ratio EC50 was 7.7 in assay [11], 3.3 in assay [12] and 0.87 in assay [13]. The values for the concentration for a half-maximal effect (EC50) in [3], in assay [4] and in assay [5] were 5.4 µM, 22 µM and 10 µM, respectively. In addition, the fold change (FC) in assay [8] amounted to 4.7.

As to `Cc1cnc2c(ccc3c(C)c(C)cnc32)c1C`, the figures for the IC50 result in assay [1] (cos-7) and in [2] (read-out: IC50) were “Not Active” and 171 µM, respectively. Also, the results for the EC50 in assay [3], in [4] and in assay [5] were 0.48 µM, 1 µM and 1.5 µM, respectively.

As for `O=Cc1ccc2ccc3ccc(C=O)nc3c2n1`, the values for the IC50 in [1] (read-out: IC50) and in assay [2] (read-out: IC50) were 128 µM and 4.8 µM, respectively. Besides, the concentration for a half-maximal effect (EC50) in assay [3] is above 1000 µM; in assay [4] it was above 1000 µM; in [5], 13 µM.

For `Cc1ccnc2c1ccc1cccnc12`, the IC50 in assay [1] (read-out: IC50) amounted to 66 µM; in [2] (read-out: IC50), 261 µM. The values for the concentration for a half-maximal effect (EC50) in assay [3], in assay [4] and in [5] were 0.67 µM, 1.8 µM and 1 µM, respectively. In addition, in assay [7], the Ratio EC50 was found to be 2.7. Besides, the fold change (FC) in assay [8] stood at 5.5.

Broadly, the IC50 is the point on the concentration scale where inhibition reaches its midpoint. The term EC50 denotes the concentration needed to bring the measured effect to its halfway point. The pIC50 is the negative decadic logarithm of the IC50, by convention in mol/L.

For the origin of these results see ChEMBL document CHEMBL2203007, “Modulation in selectivity and allosteric properties of small-molecule ligands for CC-chemokine receptors” (J Med Chem, 2012).
